Assay results taken from ChEMBL document CHEMBL1926577, “Novel 1,3,4-heterodiazole analogues: synthesis and in-vitro antitumor activity” (2012).

How the values were obtained:
Format in all cases: functional
LOX IMVI = assay: Growth inhibition of human LOXIMVI cells at 10 uM after 48 hrs by coulter counter method; details: read-out: GI
Method in brief: (§1)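 NCI 60-cell-line panel, single dose. Compound dissolved first in DMSO, then diluted in phosphate-buffered saline so that every final dilution held under 1% DMSO. Duplicate wells received cells at 6 × 10⁴ cells/ml. Controls held PBS/DMSO at the same dilution. Plates were incubated 48 h at 37 °C under 5% CO₂. Cells were then diluted 10-fold in saline and counted on a Coulter counter, with counts corrected for the dilution. Results are given as percent growth inhibition.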

SF-268 = assay: Growth inhibition of human SF268 cells at 10 uM after 48 hrs by coulter counter method; details: SF-268, 48 h, read-out: GI; method in brief: as §1
SNB-19 = assay: Growth inhibition of human SNB19 cells at 10 uM after 48 hrs by coulter counter method; details: SNB-19, 48 h, read-out: GI; method in brief: as §1
OVCAR-8 = assay: Growth inhibition of human OVCAR8 cells at 10 uM after 48 hrs by coulter counter method; details: OVCAR-8, 48 h, read-out: GI; method in brief: as §1
NCI/ADR-RES = assay: Growth inhibition of human NCI/ADR-RES cells at 10 uM after 48 hrs by coulter counter method; details: read-out: GI; method in brief: as §1
UO-31 = assay: Growth inhibition of human UO31 cells at 10 uM after 48 hrs by coulter counter method; details: UO-31, 48 h, read-out: GI; method in brief: as §1
MCF7 = assay: Growth inhibition of human MCF7 cells at 10 uM after 48 hrs by coulter counter method; details: MCF7, 48 h, read-out: GI; method in brief: as §1
SR = assay: Growth inhibition of human SR cells at 10 uM after 48 hrs by coulter counter method; details: read-out: GI; method in brief: as §1
BT-549 = assay: Growth inhibition of human BT549 cells at 10 uM after 48 hrs by coulter counter method; details: BT-549, 48 h, read-out: GI; method in brief: as §1
NCI-H522 = assay: Growth inhibition of human NCI-H522 cells at 10 uM after 48 hrs by coulter counter method; details: NCI-H522, 48 h, read-out: GI; method in brief: as §1
SNB-75 = assay: Growth inhibition of human SNB75 cells at 10 uM after 48 hrs by coulter counter method; details: SNB-75, 48 h, read-out: GI; method in brief: as §1
MDA-MB-468 = assay: Growth inhibition of human MDA-MB-468 cells at 10 uM after 48 hrs by coulter counter method; details: MDA-MB-468, 48 h, read-out: GI; method in brief: as §1
MOLT-4 = assay: Growth inhibition of human MOLT4 cells at 10 uM after 48 hrs by coulter counter method; details: MOLT-4, 48 h, read-out: GI; method in brief: as §1
SN12C = assay: Growth inhibition of human SN12C cells at 10 uM after 48 hrs by coulter counter method; details: read-out: GI; method in brief: as §1
MDA-MB-435 = assay: Growth inhibition of human MDA-MB-435 cells at 10 uM after 48 hrs by coulter counter method; details: MDA-MB-435, 48 h, read-out: GI; method in brief: as §1
A498 = assay: Growth inhibition of human A498 cells at 10 uM after 48 hrs by coulter counter method; details: A498, 48 h, read-out: GI; method in brief: as §1
CAKI-1 = assay: Growth inhibition of human Caki1 cells at 10 uM after 48 hrs by coulter counter method; details: CAKI-1, 48 h, read-out: GI; method in brief: as §1
RPMI-8226 = assay: Growth inhibition of human RPMI8226 cells at 10 uM after 48 hrs by coulter counter method; details: RPMI-8226, 48 h, read-out: GI; method in brief: as §1
A549 = assay: Growth inhibition of human A549 cells at 10 uM after 48 hrs by coulter counter method; details: A549, 48 h, read-out: GI; method in brief: as §1
IGROV-1 = assay: Growth inhibition of human IGROV1 cells at 10 uM after 48 hrs by coulter counter method; details: IGROV-1, 48 h, read-out: GI; method in brief: as §1
NCI-H226 = assay: Growth inhibition of human NCI-H226 cells at 10 uM after 48 hrs by coulter counter method; details: NCI-H226, 48 h, read-out: GI; method in brief: as §1
M14 = assay: Growth inhibition of human M14 cells at 10 uM after 48 hrs by coulter counter method; details: M14, 48 h, read-out: GI; method in brief: as §1
K562 = assay: Growth inhibition of human K562 cells at 10 uM after 48 hrs by coulter counter method; details: K562, 48 h, read-out: GI; method in brief: as §1
CCRF-CEM = assay: Growth inhibition of human CCRF-CEM cells at 10 uM after 48 hrs by coulter counter method; details: read-out: GI; method in brief: as §1
786-0 = assay: Growth inhibition of human 786-0 cells at 10 uM after 48 hrs by coulter counter method; details: 786-0, 48 h, read-out: GI; method in brief: as §1
SK-MEL-2 = assay: Growth inhibition of human SK-MEL-2 cells at 10 uM after 48 hrs by coulter counter method; details: SK-MEL-2, 48 h, read-out: GI; method in brief: as §1
HCT-15 = assay: Growth inhibition of human HCT15 cells at 10 uM after 48 hrs by coulter counter method; details: HCT-15, 48 h, read-out: GI; method in brief: as §1
U-251 = assay: Growth inhibition of human U251 cells at 10 uM after 48 hrs by coulter counter method; details: U-251, 48 h, read-out: GI; method in brief: as §1
PC-3 = assay: Growth inhibition of human PC3 cells at 10 uM after 48 hrs by coulter counter method; details: PC-3, 48 h, read-out: GI; method in brief: as §1
T47D = assay: Growth inhibition of human T47D cells at 10 uM after 48 hrs by coulter counter method; details: read-out: GI; method in brief: as §1
SK-MEL-28 = assay: Growth inhibition of human SK-MEL-28 cells at 10 uM after 48 hrs by coulter counter method; details: SK-MEL-28, 48 h, read-out: GI; method in brief: as §1
ACHN = assay: Growth inhibition of human ACHN cells at 10 uM after 48 hrs by coulter counter method; details: read-out: GI; method in brief: as §1
HL-60(TB) = assay: Growth inhibition of human HL-60(TB) cells at 10 uM after 48 hrs by coulter counter method; details: HL-60, 48 h, read-out: GI
Method in brief: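 Single-dose screen on the NCI 60-line panel (leukemia subpanel). Compound is dissolved in DMSO and diluted in PBS, with final DMSO below 1%. Duplicate wells hold 6 × 10⁴ cells/ml at 37 °C, 5% CO₂, for 48 h. Cells are counted by Coulter counter after 10-fold saline dilution. Read-out is percent growth versus PBS/DMSO controls, expressed as % growth inhibition.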

UACC-257 = assay: Growth inhibition of human UACC257 cells at 10 uM after 48 hrs by coulter counter method; details: UACC-257, 48 h, read-out: GI; method in brief: as §1
Malme-3M = assay: Growth inhibition of human MALME-3M cells at 10 uM after 48 hrs by coulter counter method; details: read-out: GI; method in brief: as §1
TK-10 = assay: Growth inhibition of human TK10 cells at 10 uM after 48 hrs by coulter counter method; details: TK-10, 48 h, read-out: GI; method in brief: as §1
HT-29 = assay: Growth inhibition of human HT-29 cells at 10 uM after 48 hrs by coulter counter method; details: HT-29, 48 h, read-out: GI; method in brief: as §1
NCI-H23 = assay: Growth inhibition of human NCI-H23 cells at 10 uM after 48 hrs by coulter counter method; details: NCI-H23, 48 h, read-out: GI; method in brief: as §1
NCI-H322M = assay: Growth inhibition of human NCI-H322M cells at 10 uM after 48 hrs by coulter counter method; details: read-out: GI; method in brief: as §1
HCT-116 = assay: Growth inhibition of human HCT116 cells at 10 uM after 48 hrs by coulter counter method; details: HCT-116, 48 h, read-out: GI; method in brief: as §1
SK-MEL-5 = assay: Growth inhibition of human SK-MEL-5 cells at 10 uM after 48 hrs by coulter counter method; details: SK-MEL-5, 48 h, read-out: GI; method in brief: as §1
SF-295 = assay: Growth inhibition of human SF295 cells at 10 uM after 48 hrs by coulter counter method; details: SF-295, 48 h, read-out: GI; method in brief: as §1
EKVX = assay: Growth inhibition of human EKVX cells at 10 uM after 48 hrs by coulter counter method; details: read-out: GI; method in brief: as §1
KM12 = assay: Growth inhibition of human KM12 cells at 10 uM after 48 hrs by coulter counter method; details: KM12, 48 h, read-out: GI; method in brief: as §1
UACC-62 = assay: Growth inhibition of human UACC62 cells at 10 uM after 48 hrs by coulter counter method; details: UACC-62, 48 h, read-out: GI; method in brief: as §1

Measured: inhibition of growth at 10 µM

O=C(CCN1CCCCC1)Nc1nnc(-c2ccc(Cl)cc2)s1
10.7%: Malme-3M
11.6%: A498
12%: U-251
28.6%: UO-31
19.5%: NCI-H522
24.7%: SK-MEL-5
20.4%: EKVX
11.9%: SR
18.8%: CAKI-1
11%: SF-295
< 10%: all other assays above
